Positions count from the first letter of the chain named.
Columns and labels:
[1] = biological target: T1, human Hv1 H140A (H^2.40A) (Homo sapiens, UniProt Q96D96, H140A); conditions: ref Ramsey et al., 2006; cited from earlier work
T1 sequence (Q96D96 1-273 H140A): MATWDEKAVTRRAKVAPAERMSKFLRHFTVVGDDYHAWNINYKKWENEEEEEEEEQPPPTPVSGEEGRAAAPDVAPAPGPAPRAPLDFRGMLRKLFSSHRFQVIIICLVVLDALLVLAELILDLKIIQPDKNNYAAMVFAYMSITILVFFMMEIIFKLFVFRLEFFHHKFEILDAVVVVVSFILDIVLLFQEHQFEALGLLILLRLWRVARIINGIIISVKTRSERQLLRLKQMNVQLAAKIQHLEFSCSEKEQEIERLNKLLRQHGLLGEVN

[2] = biological target: T2, human Hv1 D130H-H193A (Homo sapiens, UniProt Q96D96, D130H/H193A); assay: Whole-cell voltage clamp, Zn^2+ modulation of GAQ gating; type: cell-based
T2 sequence (Q96D96 1-273 D130H/H193A): T1 sequence (Q96D96 1-273 H140A) with D130H, A140H, H193A
Outline: (§1)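 Whole-cell patch clamp at ~21°C. Pipette and bath (mM): ~80 TMA-MeSO3, 100 Bis-Tris, 8 HCl, pH 6.5, 310–320 mOsm. ZnCl2 was diluted into bath solution and applied by gravity superfusion, at least 2 min per change. Test step voltage was set per construct from its V0.5. G_STEP = end-of-step current/(V−V_REV). Effect = 1 − G_Zn/G_control, fitted to the Hill equation. IC50 and nH are means ± SEM from separate cells. ΔpIC50 was tested by unpaired t test, P<0.05.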

[3] = biological target: T3, human Hv1 D130H (D^1.69H) (Homo sapiens, UniProt Q96D96, D130H); assay: as above; type: cell-based
T3 sequence (Q96D96 1-273 D130H): T1 sequence (Q96D96 1-273 H140A) with D130H, A140H
Outline: as §1

[4] = VSTEP 120 mV, calculated as log (IC50)
[5] = read-out: IC50, fit of the mean data to a Hill function, Fig. 4C

Mean ΔpIC50 = (pIC50_1 - pIC50_2) ([2]; D130H-H193A vs D130H): −0.16 | Mean ΔpIC50 = (pIC50_1 - pIC50_2) ([2]; D130H-H193A vs H193A): 1.44 | nH, fit of the mean data to a Hill function ([2]; Fig. 4C): 0.6 | Hill value ([2]; VSTEP 120 mV): 0.91 | pIC50 [2, 4]: 5.51 | IC50 [2, 5]: 5.6 µM | Mean ΔpIC50 = (pIC50_1 - pIC50_2) ([3]; D130H vs WT): 0.22 | nH, fit of the mean data to a Hill function ([3]; Fig. 4C): 0.7 | Hill value ([3]; VSTEP 120 mV): 0.95 | pIC50 [3, 4]: 5.67 | IC50 [3, 5]: 2.4 µM
Structure (SMILES): [Cl-].[Cl-].[Zn+2] [Zn^2+, ZnCl2]
decrease of Zn^2+ potency by single mutation [1]: 10- to 30 fold
